# The entries come from a sample that favours hits as a whole.
# HCT116 bCat-KO = primary screen for growth suppressors in beta-catenin knockout HCT116 cells (colon tumor, human); viability, % at 10 µM; 140,000 tested, 1.5% active; HCT116 beta-catenin knockout viability, CellTiter-Glo, 60 h; hits give low values;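 active = viability at or under a set limit, the compound median less 4 SD, cut at about 6% in these data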;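 note: 0% = Hyamine 1622 control at 20 µM and 100% = untreated cell control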
# Lung fibro prol = antiproliferative effect on LL 47 fibroblasts – human, LL 47 cells, CellTiter-Glo luminescence, primary screen; LL 47 human lung fibroblast viability, ATP luminescence; hits give low values; 85,000 tested, 1.1% active; AID 719, 2007; viability, % at 10 µM;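 active = viability at or below 50% in the single dose screen; inactive = viability above 50%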;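 note: compound exposure lasted 72 h before the ATP readout; 100% = median luminescence of untreated cell-only wells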
#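 Material: human lung fibroblast line LL 47, low passage; Evaluation: viability percentage against median untreated-cell control; Buffer or medium: 15% FBS in IMEM; Incubation: 72 h compound exposure at 37 °C after overnight plating; Dosing: 0.1% DMSO in all compound wells; Measured by: CellTiter-Glo luminescence.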
# H69AR inhibit = proliferation blockers of H69AR lung cancer cells, primary screen, cell-based, human, 86K library | H69AR lung tumor viability, ATP luminescence, 72 h; hits give low values | viability, % at 10 µM | 85,000 tested, 6% active | AID 598, 2007;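 active = viability at or below 40%; inactive = viability above 40%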;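 note: multidrug resistant small cell line overexpressing MRP-1 efflux transporter; 100% = mean luminescence of untreated control wells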
# HUVEC prolif 384 = inhibitors of HUVEC proliferation, primary screen, cell-based, 384-well | CellTiter-Glo luminescence, 72 h; hits give low values | viability, % at 10 µM (by protocol) | 86,000 tested, 1.1% active | AID 648, 2007;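 active = viability at or below 30%; inactive = viability above 30%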;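 note: 100% = median luminescence of DMSO-only cell control wells on each plate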
# PTEN del growth = growth suppression of PTEN-null HCT116, primary screen, cell-based, CellTiter-Glo | HCT116 PTEN-null viability, 60 h; hits give low values | viability, % at 10 µM | 140,000 tested, 1.2% active | AID 827, 2007;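 active = viability at or below a set limit, 4 SD under the median of all tested compounds, cut at about 3.7% in these data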;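 note: PTEN knockout HCT116 line with beta catenin targeted HCT116 as companion control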
# Starred values were filed as active, the others as inactive; . = not tested or not shown.
SMILES,HCT116 bCat-KO,Lung fibro prol,H69AR inhibit,HUVEC prolif 384,PTEN del growth
CC1=NNC(=O)/C1=C\c1cn(-c2ccccc2)nc1-c1cccs1,1.6*,.,.,.,1.5*
O=C(N/C(=C/c1cccc([N+](=O)[O-])c1)C(=O)N1CCCCCC1)c1cccs1,77.7,.,.,.,84.5
CC(=O)c1ccccc1Oc1nc(CN2CCOCC2)nc2scc(-c3cccs3)c12,60.7,.,29.5*,75.0,56.6
C=C(C)CN1CCN(c2c(CCC#N)c(C)c(C#N)c3nc4ccccc4n23)CC1,2.9*,68.7,38.0*,73.9,3.1*
CCc1cc2c(NCc3ccco3)ncnc2s1,59.8,94.9,88.5,95.4,57.5
Cc1ccccc1C(=O)Nc1ccc(N2CCOCC2)nc1,103.2,.,.,.,110.6
Cc1nn(Cc2c(F)c(F)c(F)c(F)c2F)c(C)c1NC(=O)c1ccc(COc2ccc(Cl)cc2Cl)o1,4.7*,.,.,.,14.0
O=C(Cn1c(NCCO)nc2ccccc21)NCCc1ccc(F)cc1,104.1,98.5,95.5,106.1,93.1
COc1ccc(/C=C/C(=O)Nc2ccc(OC)nc2)cc1,70.0,.,.,.,76.7
O=C(Nc1ccncc1)C1CCCN(S(=O)(=O)c2cccc3cccnc23)C1 (stereo not drawn),23.4,57.5,23.9*,66.9,22.8
O=C(O)CCN1C(=O)C(=C2CCCCCC2)SC1=S,96.9,102.3,89.6,86.2,94.9
Cc1nc2ccccc2c(=O)n1/N=C/c1cn(-c2ccccc2)nc1-c1cccs1,74.6,99.7,35.2*,69.3,74.5
Cc1ccc(-n2nc(C)c3c(C)c(CCC(=O)NCc4ccccc4)c(C)nc32)cc1,76.6,77.2,32.2*,66.0,78.4
O=[N+]([O-])c1cc(CN2CCCC2)c2cccnc2c1O,94.0,.,.,.,88.2
Cc1ccc(C(=O)Oc2cccnc2)cc1[N+](=O)[O-],91.5,.,.,.,100.4
CCNC(=S)NNC(=O)c1cc(Br)cs1,97.3,.,.,.,106.6
Fc1cc(F)c2nc(Nc3nc4cc5c(cc4s3)OCO5)sc2c1,1.3*,.,.,.,6.4
CCCCn1c(CNC(=O)CCC)nc2ccccc21,90.1,106.6,102.9,101.6,84.0
COc1ccccc1-c1cc(C(F)(F)F)nc(S(=O)(=O)CCCC(=O)N2CCCCC2C)n1 (stereo not drawn),48.0,.,.,.,49.2
Cc1ccc(NN2C(=O)C=C(c3ccc(Cl)cc3)C2=O)cc1,42.2,87.5,2.3*,52.8,9.9
O=C(c1cc(-c2cccs2)nc2ccccc12)N1CCN(S(=O)(=O)c2ccccc2)CC1,77.0,102.7,94.4,78.4,78.5
Cc1ccc(NC(=O)COC(=O)/C=C/c2cccs2)c(C)c1,96.1,.,.,.,96.4
Cc1nn2c(-c3ccccc3)nnc2c2ccccc12,64.9,97.8,39.1*,62.5,74.7
O=c1c2c(nc3cc(-c4ccc(F)cc4)[nH]n13)CCC2,85.2,.,.,.,81.8
COC(=O)c1cn(CC(=O)N2CCCCCC2)c2ccccc12,90.5,96.6,68.6,87.6,82.0
SMILES,HCT116 bCat-KO,Lung fibro prol,H69AR inhibit,HUVEC prolif 384,PTEN del growth
CCOC(=O)C1=C(Cc2ccc(C)cc2)C(=O)c2ccccc2C1=O,80.1,72.8,2.0*,17.5*,77.6
CCC(=O)N1CCN(c2ccc(NC(=O)c3cc4ccccc4o3)cc2Cl)CC1,2.5*,42.5*,10.3*,2.9*,3.1*
COc1cccc(/C=N/NC(=O)c2cc3c(OC)cccc3[nH]2)c1O,6.0*,.,.,.,2.6*
CCc1nc(N2CCCCC2C)c2oc3ccccc3c2n1 (stereo not drawn),26.3,67.6,22.3*,44.0,34.4
O=C(Oc1oc(-c2ccco2)nc1C=Nc1ccccc1)c1ccoc1,97.7,86.7,38.0*,72.1,95.7
Fc1cc(NCc2ccccc2)nc(NCc2ccccc2)n1,57.9,.,.,.,52.4
CCOc1ccc(CC(=O)N2N=C(C)CC2(O)C(F)(F)F)cc1 (stereo not drawn),93.5,.,.,.,92.9
CCOc1ccccc1C(=O)NC(C)c1ccc2c(c1)OCO2 (stereo not drawn),23.1,97.2,23.7*,65.3,26.4
Cc1nn(C)c(C)c1CNC(=O)c1cc2n(n1)C(C(F)(F)F)CC(c1cccs1)N2 (stereo not drawn),83.7,99.2,93.2,101.4,96.3
CCOc1ccc(-c2nc(=S)[nH][nH]2)cc1,106.7,101.7,39.8*,91.7,97.2
O=C1C=C(c2ccccc2)C(=O)N1Nc1ccccc1,100.1,66.8,1.3*,73.2,101.6
CSCC[C@H](NC(=O)C(C)Oc1ccc(Cl)cc1)c1nc2ccccc2[nH]1 (stereo partly drawn),82.0,.,.,.,81.5
Cn1c(=O)c2ncn(CC(=O)Nc3ccc4oc(-c5cccc6ccccc56)nc4c3)c2n(C)c1=O,.,60.0,100.6,27.3*,.
O=C(Nc1ccc(F)cc1)Nc1cc(OCC(F)(F)F)cc(OCC(F)(F)F)c1,5.5*,.,.,.,3.7*
CC(C)C(=O)Nc1ccc(C(=O)NNC(=O)CCCOc2ccc(Cl)cc2Cl)cc1,86.3,.,.,.,92.6
C=CCn1c(SCC(=O)c2[nH]c(C)c(C(=O)OCC)c2C)nc2scc(-c3ccccc3)c2c1=O,2.0*,.,.,.,1.3*
O=C(c1cccc(F)c1)N1CCN(c2cccc(Cl)c2)CC1,22.9,71.8,18.3*,65.0,24.5
CCCCn1[nH]c(-c2ccccc2)cc1=O,90.5,.,.,.,101.0
Cc1[nH]c2ccccc2c1C1(O)C(=O)N(C(C)C)c2ccccc21 (stereo not drawn),94.8,91.4,47.0,92.0,94.6
Cn1c(SCC(=O)Nc2ccc(N3CCOCC3)cc2)nnc1-c1ccccc1,106.6,104.9,85.8,14.8*,118.8
COCc1cc(=O)[nH]c(Nc2nc3ccccc3o2)n1,19.7,.,.,.,16.0
Cc1c(C(=O)Nc2ccc(Cl)cn2)oc2ccccc12,53.4,75.0,58.9,64.1,55.0
CCOC(=O)CSc1nnc(-c2ccccc2NC(=O)c2ccccc2)o1,97.9,93.4,87.8,85.6,111.5
Cc1ccccc1/C=c1\s/c(=C\C(=O)C(C)(C)C)[nH]c1=O,23.9,69.4,18.7*,52.4,28.0
Cc1[nH]c2ccccc2c1C1(O)C(=O)N(Cc2ccc3c(c2)OCO3)c2ccccc21 (stereo not drawn),12.8,80.3,13.5*,80.5,9.5
CCN1CCc2c(C#N)c(N3CCCCC3)nc(NCc3ccccc3)c2C1,1.2*,89.6,53.1,58.3,0.9*
O=C(Nc1cccc(F)c1)C1CCN(C(=O)c2ccc(Br)cc2)CC1,68.6,101.6,33.9*,91.6,68.7
CC1C(O)=C(c2nc3ccccc3[nH]2)C(=N)N1c1ccccc1 (stereo not drawn),30.8,79.2,22.1*,74.3,33.7
Cc1cccc(NC(=S)NC(=O)/C=C/c2ccco2)n1,85.3,89.7,32.8*,82.3,87.5
O=C(NCc1cccnc1)/C(=C/c1ccc(-c2ccc(Cl)cc2)o1)S(=O)(=O)c1ccccc1,1.7*,.,.,.,1.3*

# Bioassay records from PubChem.
